Reference: ChEMBL document CHEMBL2203081 (Bioorg Med Chem Lett, 2012)

Assays:
[1] = biological target: Cyclin-dependent kinase 2 (Homo sapiens) (UniProt P24941); assay: Inhibition of CDK2 assessed as residual activity at 10 uM relative to control
[2] = biological target: Mitogen-activated protein kinase 1 (Homo sapiens) (UniProt P28482); assay: Inhibition of ERK2 assessed as residual activity at 10 uM
Method in brief: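 Radioactivity-based enzymatic activity assay of the named kinase, run as part of a 131-kinase specificity panel at the National Centre for Protein Kinase Profiling (Dundee). Residual activity was read at the stated single inhibitor concentration.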

[3] = Inhibition of AMPK assessed as residual activity at 10 uM
[4] = tested on: Mast/stem cell growth factor receptor Kit (Homo sapiens), P10721 [L576P]; assay: Inhibition of KIT L576P mutant assessed as residual activity at 10 uM relative to control
Mus musculus = assay: Oral bioavailability in Swiss albino mouse at 10 mg/kg; type: ADME, organism-based; settings: in vivo
[5] = biological target: MAP kinase-activated protein kinase 5 (Homo sapiens) (UniProt Q8IW41); assay: Inhibition of PRAK assessed as residual activity at 1 uM
Plasma = assay: AUClast in Swiss albino mouse plasma at 1 mg/kg, iv; type: ADME, organism-based; design: time 0 - last, dose 1 mg/kg, route intravenous; settings: in vivo
Method in brief: (§1)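 Male Swiss Albino mice, single dose given intravenously (1 mg/kg) or orally (10 mg/kg). Drug measured in plasma and brain, with AUClast taken for each. The brain/plasma ratio is based on AUClast, and oral bioavailability is derived from the IV and PO plasma data.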

[6] = biological target: Serine/threonine-protein kinase SIK2 (Homo sapiens) (UniProt Q9H0K1); assay: Inhibition of SIK2 assessed as residual activity at 10 uM
[7] = biological target: Serine/threonine-protein kinase 36 (Homo sapiens) (UniProt Q9NRP7); assay: Inhibition of STK36 assessed as residual activity at 10 uM relative to control
Sequence of Serine/threonine-protein kinase 36 (Homo sapiens) (Q9NRP7 whole entry): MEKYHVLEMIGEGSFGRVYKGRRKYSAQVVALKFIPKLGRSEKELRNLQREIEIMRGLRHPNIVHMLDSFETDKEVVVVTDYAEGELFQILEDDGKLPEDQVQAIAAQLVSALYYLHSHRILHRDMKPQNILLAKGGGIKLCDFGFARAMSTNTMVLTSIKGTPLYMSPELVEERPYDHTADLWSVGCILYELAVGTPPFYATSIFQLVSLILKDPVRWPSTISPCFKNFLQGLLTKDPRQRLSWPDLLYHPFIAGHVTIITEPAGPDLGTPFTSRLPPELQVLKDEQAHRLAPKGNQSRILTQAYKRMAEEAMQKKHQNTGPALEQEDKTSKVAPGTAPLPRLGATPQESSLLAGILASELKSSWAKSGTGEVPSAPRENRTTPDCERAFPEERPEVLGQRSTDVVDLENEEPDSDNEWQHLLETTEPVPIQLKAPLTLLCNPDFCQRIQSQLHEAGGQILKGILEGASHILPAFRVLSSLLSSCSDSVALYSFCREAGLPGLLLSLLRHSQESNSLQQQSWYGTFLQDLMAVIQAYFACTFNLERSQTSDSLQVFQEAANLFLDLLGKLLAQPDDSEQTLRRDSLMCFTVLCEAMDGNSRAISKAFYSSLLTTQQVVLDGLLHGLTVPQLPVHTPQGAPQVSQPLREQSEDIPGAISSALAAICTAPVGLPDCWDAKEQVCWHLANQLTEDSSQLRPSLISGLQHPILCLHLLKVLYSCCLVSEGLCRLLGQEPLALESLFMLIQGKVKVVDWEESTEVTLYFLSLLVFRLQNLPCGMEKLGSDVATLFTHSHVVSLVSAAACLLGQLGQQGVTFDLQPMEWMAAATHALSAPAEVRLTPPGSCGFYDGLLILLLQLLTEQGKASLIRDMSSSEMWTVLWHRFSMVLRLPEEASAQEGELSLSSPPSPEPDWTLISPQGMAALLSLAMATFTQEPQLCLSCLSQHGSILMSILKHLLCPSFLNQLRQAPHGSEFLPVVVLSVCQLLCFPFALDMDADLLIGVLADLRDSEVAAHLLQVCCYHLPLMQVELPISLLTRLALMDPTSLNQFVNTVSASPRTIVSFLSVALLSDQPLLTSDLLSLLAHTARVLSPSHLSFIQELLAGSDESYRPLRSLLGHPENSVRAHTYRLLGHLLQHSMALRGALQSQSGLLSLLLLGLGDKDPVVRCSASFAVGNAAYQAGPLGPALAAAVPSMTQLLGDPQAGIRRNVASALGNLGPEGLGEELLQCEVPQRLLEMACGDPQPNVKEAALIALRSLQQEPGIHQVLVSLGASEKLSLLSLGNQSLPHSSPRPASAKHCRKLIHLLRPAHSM

[8] = biological target: T1, Ephrin type-B receptor 2 (Homo sapiens) (UniProt P29323); assay: Inhibition of EPH-B2 assessed as residual activity at 1 uM
T1 sequence (whole entry): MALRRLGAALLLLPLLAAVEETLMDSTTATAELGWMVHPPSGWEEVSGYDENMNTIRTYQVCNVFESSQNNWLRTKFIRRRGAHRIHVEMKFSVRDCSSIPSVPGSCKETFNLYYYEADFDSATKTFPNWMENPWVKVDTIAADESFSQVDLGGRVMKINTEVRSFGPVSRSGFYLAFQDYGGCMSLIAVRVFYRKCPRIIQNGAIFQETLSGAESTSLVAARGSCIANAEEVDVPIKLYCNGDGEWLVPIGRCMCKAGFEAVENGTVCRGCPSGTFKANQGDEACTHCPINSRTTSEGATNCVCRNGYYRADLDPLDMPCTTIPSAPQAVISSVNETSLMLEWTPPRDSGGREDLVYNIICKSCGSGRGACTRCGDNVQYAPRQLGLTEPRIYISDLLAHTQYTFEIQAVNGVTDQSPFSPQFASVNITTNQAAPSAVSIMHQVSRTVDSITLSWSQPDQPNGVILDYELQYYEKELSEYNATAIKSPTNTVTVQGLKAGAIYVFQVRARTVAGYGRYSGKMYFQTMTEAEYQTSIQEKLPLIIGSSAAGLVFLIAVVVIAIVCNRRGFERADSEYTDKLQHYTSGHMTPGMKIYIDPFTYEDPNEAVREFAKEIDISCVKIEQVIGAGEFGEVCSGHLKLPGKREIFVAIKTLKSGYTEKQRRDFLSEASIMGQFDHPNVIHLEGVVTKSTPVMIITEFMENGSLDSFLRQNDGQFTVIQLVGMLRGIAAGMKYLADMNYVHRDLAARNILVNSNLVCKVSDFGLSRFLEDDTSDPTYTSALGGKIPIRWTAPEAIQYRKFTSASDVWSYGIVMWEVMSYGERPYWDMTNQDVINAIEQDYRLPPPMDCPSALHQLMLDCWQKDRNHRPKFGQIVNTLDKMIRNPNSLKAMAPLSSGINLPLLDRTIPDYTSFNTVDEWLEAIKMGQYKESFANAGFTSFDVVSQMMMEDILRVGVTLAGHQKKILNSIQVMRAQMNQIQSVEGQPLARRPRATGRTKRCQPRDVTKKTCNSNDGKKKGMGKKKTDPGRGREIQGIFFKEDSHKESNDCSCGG
Method in brief: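 Standard radioactivity-based enzymatic kinase assays on a 131-kinase panel run by the Dundee profiling service; residual kinase activity recorded.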

[9] = biological target: Tyrosine-protein kinase Lyn (Homo sapiens) (UniProt P07948); assay: Inhibition of LYN assessed as residual activity at 10 uM relative to control
[10] = biological target: Angiopoietin-1 receptor (Homo sapiens) (UniProt Q02763); assay: Inhibition of TIE2 assessed as residual activity at 10 uM
Sequence of Angiopoietin-1 receptor (Homo sapiens) (Q02763 whole entry): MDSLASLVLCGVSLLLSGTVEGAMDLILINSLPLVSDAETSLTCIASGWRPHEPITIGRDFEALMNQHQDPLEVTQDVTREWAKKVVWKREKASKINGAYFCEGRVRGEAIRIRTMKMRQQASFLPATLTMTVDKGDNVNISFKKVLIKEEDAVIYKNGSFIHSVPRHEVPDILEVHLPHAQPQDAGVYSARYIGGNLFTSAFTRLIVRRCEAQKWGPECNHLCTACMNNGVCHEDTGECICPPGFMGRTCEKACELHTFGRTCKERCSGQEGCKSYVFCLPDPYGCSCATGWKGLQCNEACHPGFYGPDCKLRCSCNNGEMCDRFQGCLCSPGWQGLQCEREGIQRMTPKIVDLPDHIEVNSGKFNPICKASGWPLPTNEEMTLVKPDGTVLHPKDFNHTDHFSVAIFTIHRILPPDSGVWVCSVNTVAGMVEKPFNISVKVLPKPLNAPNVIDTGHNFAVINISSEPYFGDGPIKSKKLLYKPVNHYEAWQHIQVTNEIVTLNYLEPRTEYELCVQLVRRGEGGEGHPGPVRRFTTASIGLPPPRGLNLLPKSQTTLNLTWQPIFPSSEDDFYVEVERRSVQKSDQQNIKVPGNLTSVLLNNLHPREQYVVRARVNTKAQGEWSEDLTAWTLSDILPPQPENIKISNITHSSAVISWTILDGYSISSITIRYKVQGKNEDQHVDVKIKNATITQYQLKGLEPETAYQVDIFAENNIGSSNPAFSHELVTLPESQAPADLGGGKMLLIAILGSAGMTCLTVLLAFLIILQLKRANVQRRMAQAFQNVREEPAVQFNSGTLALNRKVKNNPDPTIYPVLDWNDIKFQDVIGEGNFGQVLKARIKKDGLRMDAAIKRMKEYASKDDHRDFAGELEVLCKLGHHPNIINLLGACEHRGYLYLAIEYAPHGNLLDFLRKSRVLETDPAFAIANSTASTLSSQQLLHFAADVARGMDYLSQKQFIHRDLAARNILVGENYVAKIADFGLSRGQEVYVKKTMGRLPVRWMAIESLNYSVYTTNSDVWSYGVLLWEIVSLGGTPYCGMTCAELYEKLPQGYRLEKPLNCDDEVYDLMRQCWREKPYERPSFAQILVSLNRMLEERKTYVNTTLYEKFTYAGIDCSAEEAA

[11] = biological target: Protein-tyrosine kinase 6 (Homo sapiens) (UniProt Q13882); assay: Inhibition of BRK assessed as residual activity at 10 uM
Method in brief: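 Radioactivity-based enzymatic assay against a panel of 131 kinases (Dundee profiling). Activity remaining was measured with compound present at the stated concentration.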

[12] = biological target: Serine/threonine-protein kinase PknB (Mycobacterium tuberculosis) (UniProt P9WI81); assay: Inhibition of Mycobacterium tuberculosis PKNB assessed as residual activity at 10 uM relative to control
[13] = biological target: Epidermal growth factor receptor (Homo sapiens) (UniProt P04626+P00533+Q15303+P21860); assay: Inhibition of EGFR L747-T751del, Sins mutant assessed as residual activity at 10 uM relative to control; type: protein assay
Method in brief: (§2)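 Competition kinase-binding assay (KINOMEscan) across a non-redundant panel of 329 kinases beyond the radiometric panel; residual binding expressed relative to control.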

[14] = biological target: Casein kinase I isoform gamma-1 (Homo sapiens) (UniProt Q9HCP0); assay: Inhibition of CSNK1G1 assessed as residual activity at 10 uM relative to control; method in brief: as §2
[15] = biological target: T1, Ephrin type-B receptor 2 (Homo sapiens); assay: Inhibition of EPHB2 assessed as residual activity at 10 uM relative to control; method in brief: as §2
[16] = biological target: SRSF protein kinase 1 (Homo sapiens) (UniProt Q96SB4); assay: Inhibition of SRPK1 assessed as residual activity at 10 uM relative to control
Sequence of SRSF protein kinase 1 (Homo sapiens) (Q96SB4 whole entry): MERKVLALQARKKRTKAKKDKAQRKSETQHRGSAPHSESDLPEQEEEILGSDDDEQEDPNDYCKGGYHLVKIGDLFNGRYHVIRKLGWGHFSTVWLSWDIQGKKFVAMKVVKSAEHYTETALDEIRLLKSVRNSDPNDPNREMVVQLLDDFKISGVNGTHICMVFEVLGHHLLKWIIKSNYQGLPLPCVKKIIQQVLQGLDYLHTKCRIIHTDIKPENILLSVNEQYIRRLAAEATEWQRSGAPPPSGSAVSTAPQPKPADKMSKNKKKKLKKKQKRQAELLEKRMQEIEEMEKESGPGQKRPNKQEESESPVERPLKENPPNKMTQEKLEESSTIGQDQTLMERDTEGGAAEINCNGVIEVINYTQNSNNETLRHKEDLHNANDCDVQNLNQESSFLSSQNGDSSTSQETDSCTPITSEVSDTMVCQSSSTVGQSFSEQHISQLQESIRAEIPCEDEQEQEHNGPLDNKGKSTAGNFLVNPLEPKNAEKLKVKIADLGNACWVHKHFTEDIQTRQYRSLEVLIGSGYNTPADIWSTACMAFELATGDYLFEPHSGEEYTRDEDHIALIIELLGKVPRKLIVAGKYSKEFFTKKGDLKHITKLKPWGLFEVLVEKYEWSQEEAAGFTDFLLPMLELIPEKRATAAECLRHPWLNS

[17] = biological target: Serine/threonine-protein kinase WNK3 (Homo sapiens) (UniProt Q9BYP7); assay: Inhibition of WNK3 assessed as residual activity at 10 uM relative to control
[18] = biological target: Myosin light chain kinase, smooth muscle (Homo sapiens) (UniProt Q15746); assay: Inhibition of SmMLCK assessed as residual activity at 10 uM
[19] = biological target: SRSF protein kinase 1 (Homo sapiens) (UniProt Q96SB4); assay: Inhibition of SRPK1 assessed as residual activity at 1 uM
Brain = assay: AUClast in Swiss albino mouse brain at 1 mg/kg, iv; type: ADME, organism-based; design: dose 1 mg/kg, route intravenous, time 0 - last; settings: in vivo; method in brief: as §1
[20] = biological target: Leukocyte tyrosine kinase receptor (Homo sapiens) (UniProt P29376); assay: Inhibition of LTK assessed as residual activity at 10 uM relative to control
Sequence of Leukocyte tyrosine kinase receptor (Homo sapiens) (P29376 whole entry): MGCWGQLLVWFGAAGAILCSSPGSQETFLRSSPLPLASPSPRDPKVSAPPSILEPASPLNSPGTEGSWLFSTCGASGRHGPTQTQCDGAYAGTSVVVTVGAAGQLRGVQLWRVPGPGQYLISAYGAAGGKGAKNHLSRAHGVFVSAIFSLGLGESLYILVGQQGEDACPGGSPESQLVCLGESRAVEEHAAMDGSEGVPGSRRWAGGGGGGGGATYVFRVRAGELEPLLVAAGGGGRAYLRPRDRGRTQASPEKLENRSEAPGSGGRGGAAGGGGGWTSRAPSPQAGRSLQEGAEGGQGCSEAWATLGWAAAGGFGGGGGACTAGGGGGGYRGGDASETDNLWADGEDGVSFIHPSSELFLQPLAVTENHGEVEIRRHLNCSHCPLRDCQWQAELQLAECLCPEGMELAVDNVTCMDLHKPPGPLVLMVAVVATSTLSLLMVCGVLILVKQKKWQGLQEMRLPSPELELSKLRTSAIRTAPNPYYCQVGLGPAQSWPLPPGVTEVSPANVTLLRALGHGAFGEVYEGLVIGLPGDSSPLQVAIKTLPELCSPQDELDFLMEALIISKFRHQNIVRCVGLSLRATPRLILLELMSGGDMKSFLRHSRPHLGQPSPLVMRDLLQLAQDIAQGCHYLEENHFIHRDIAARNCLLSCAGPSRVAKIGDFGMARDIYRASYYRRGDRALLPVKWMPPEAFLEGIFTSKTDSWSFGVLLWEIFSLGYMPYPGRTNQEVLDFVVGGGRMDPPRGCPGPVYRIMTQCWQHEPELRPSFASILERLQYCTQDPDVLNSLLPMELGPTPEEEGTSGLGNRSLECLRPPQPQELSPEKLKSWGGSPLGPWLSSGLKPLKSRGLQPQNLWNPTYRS

[21] = biological target: Receptor-interacting serine/threonine-protein kinase 2 (Homo sapiens) (UniProt O43353); assay: Inhibition of RIPK2 assessed as residual activity at 10 uM
[22] = biological target: Ephrin type-A receptor 8 (Homo sapiens) (UniProt P29322); assay: Inhibition of EPHA8 assessed as residual activity at 10 uM relative to control; method in brief: as §2
Sequence of Ephrin type-A receptor 8 (Homo sapiens) (P29322 whole entry): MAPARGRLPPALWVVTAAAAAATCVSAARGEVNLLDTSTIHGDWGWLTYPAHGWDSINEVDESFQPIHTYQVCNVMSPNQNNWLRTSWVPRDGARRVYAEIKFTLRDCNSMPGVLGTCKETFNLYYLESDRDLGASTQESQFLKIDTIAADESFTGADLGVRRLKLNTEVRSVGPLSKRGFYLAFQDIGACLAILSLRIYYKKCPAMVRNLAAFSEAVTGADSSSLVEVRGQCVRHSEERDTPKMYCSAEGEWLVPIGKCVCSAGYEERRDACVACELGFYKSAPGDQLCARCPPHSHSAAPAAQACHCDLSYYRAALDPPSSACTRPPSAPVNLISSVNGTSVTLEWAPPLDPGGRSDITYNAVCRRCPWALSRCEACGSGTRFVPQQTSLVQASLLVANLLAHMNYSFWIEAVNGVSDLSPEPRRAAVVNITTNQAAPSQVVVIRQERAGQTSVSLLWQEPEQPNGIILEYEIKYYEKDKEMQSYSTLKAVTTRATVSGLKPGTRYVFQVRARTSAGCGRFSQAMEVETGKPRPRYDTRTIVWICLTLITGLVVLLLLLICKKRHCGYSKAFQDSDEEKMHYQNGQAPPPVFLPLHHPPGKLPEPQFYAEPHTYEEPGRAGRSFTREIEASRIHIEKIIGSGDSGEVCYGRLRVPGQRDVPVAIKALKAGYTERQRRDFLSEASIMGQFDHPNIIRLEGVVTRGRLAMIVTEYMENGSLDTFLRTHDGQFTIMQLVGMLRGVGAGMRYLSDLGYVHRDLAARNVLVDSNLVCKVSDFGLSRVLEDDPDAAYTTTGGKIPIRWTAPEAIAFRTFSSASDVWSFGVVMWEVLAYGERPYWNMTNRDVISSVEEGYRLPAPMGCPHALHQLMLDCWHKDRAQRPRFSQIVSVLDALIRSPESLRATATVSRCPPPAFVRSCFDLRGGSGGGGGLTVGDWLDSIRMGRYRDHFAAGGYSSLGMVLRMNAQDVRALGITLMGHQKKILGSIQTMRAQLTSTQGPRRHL

O=C(Nc1cccnc1)c1cc(-c2ccnc(F)c2)ccc1OCc1ccccc1
Activity [1]: 53% | Activity [2]: 115% | Activity [3]: 90% | Activity [4]: 52% | F (Mus musculus): 12.2% | Activity [5]: 109% | AUClast (Plasma): 519.6 ng·h/mL | Activity [6]: 111% | Activity [7]: 63% | Activity [8]: 123% | Activity [9]: 73% | Activity [10]: 133% | Activity [11]: 101% | Activity [12]: 72% | Activity [13]: 69% | Activity [14]: 79% | Activity [15]: 71% | Activity [16]: 79% | Activity [17]: 62% | Activity [18]: 23% | Activity [19]: 61% | AUClast (Brain): 708.7 ng·h/mL | Activity [20]: 21% | Activity [21]: 56% | Activity [22]: 52%
